The values that follow come from ChEMBL document CHEMBL2417528, “Synthesis and anticancer activity evaluation of a series of [1,2,4]triazolo[1,5-a]pyridinylpyridines in vitro and in vivo” (Eur J Med Chem, 2013).

One data set deals with MCF7. The experiment in a line: Antiproliferative activity against human MCF7 cells after 48 hrs by MTT assay. The data set is classed as functional, cell-based. Conditions: MCF7, 48 h. The method, boiled down: (§1)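 Cells seeded at 3000–5000 per well in DMEM with 10% FBS and preincubated 24 h at 37 °C. Cell numbers were titrated so controls stay in exponential growth, then 48 h drug exposure. MTT added for 4 h, formazan pelleted by centrifugation and dissolved in DMSO, OD read at 490 nm. IC50 calculated from inhibition ratios, mean of three separate experiments in triplicate.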
A general note: Tetrazolium dyes change colour on reduction, which living cells bring about.

The nature of data set [1]: Antiproliferative activity against human U87MG cells after 48 hrs by MTT assay. The data set is classed as functional, cell-based, U-87MG ATCC. Conditions: U-87 MG. The method, boiled down:
as §1

Data set [2] concerns HCT-116. Description: Antiproliferative activity against human HCT116 cells after 48 hrs by MTT assay. The data set is classed as functional, cell-based. Conditions: HCT-116, 48 h. The method, boiled down:
as §1

The test system of data set [3] is Mus musculus. The experiment in a line: Toxicity in mouse S180 cells xenografted mouse assessed as change on body weight at 1 mg/kg, po qd for 10 days. The format is organism-based, CCRF S-180. On the set-up: dose 1 mg/kg, route oral. The settings on record: in vivo, 240 h. The method, boiled down: (§2)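 S-180 tumor-bearing mice (6 per group) dosed orally once daily for 10 days at 1 or 5 mg/kg in DMSO/PEG400/5% glucose (10:60:30), with a vehicle solvent group. Body weights recorded daily. Animals sacrificed on Day 11.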

Data set [4] relates to Mus musculus. The experiment in a line: Toxicity in mouse S180 cells xenografted mouse assessed as mortality at 20 mg/kg, po. Conditions: in vivo. The format is organism-based, CCRF S-180. Set-up: dose 20 mg/kg, route oral.
Data set [5] concerns CCRF S-180. Description: Antitumor activity against mouse S180 cells xenografted in mouse assessed as inhibition of tumor growth at 5 mg/kg, po qd for 10 days relative to control. The settings on record: CCRF S-180, 240 h. The data set is classed as functional. The method, boiled down: (§3)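 Mice bearing sarcoma S-180 randomized into three groups of 6. Compound in DMSO/PEG400/5% glucose (10:60:30) given orally once daily for 10 days at 1 or 5 mg/kg. The solvent group received the same volume of vehicle. Mice sacrificed on Day 11, tumors weighed, and tumor-weight inhibitory ratio calculated versus the solvent group.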

Data set [6] deals with HCT-116. Description: Inhibition of PI3K in human HCT116 cells assessed as reduction of AKT phosphorylation at Ser473 at 10 uM after 1 hr by Western blot analysis. The data set is classed as cell-based. The method, boiled down: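 HCT-116 cells seeded at 1 × 10⁶ per well in DMEM with 10% FBS and grown 16 h at 37 °C. Treated 1 h at 37 °C at […] or with DMSO. Cells washed in ice-cold PBS, lysed, and clarified at 12,000 rpm for 20 min at 4 °C. Protein quantified by BCA, run on SDS-PAGE, transferred to nitrocellulose, and probed for AKT and p-Ser473 AKT.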
A general note: In western blotting, separated proteins are transferred to a membrane and probed.

The subject of data set [7] is CCRF S-180. Description: Antitumor activity against mouse S180 cells xenografted in mouse assessed as inhibition of tumor growth at 1 mg/kg, po qd for 10 days relative to control. The settings on record: CCRF S-180, 240 h. The data set is classed as functional. The method, boiled down: as §3
Data set [8] has as its system Mus musculus. The experiment in a line: Toxicity in mouse S180 cells xenografted mouse assessed as change on body weight at 5 mg/kg, po qd for 10 days. The format is organism-based, CCRF S-180. Set-up: dose 5 mg/kg, route oral. Conditions: in vivo, 240 h. In a few lines:
as §2

The source made the active and inactive calls. No cut-off for these calls is given here. A value given as a limit tells only on which side of the number the result lay.

Turning to `COc1ncc(-c2ccc3nc(NC(C)=O)nn3c2)cc1NS(=O)(=O)c1ccc(Cl)cc1`, the IC50 (commonly the concentration that inhibits the measured activity by half) in the data set on MCF7 was determined as 2.01 µM; in data set [1] it was 2.09 µM; in the data set with HCT-116 [2] it was 0.74 µM.
The like results for `Cn1c(=O)n(-c2ccc(C(C)(C)C#N)cc2)c2c3cc(-c4cnc5ccccc5c4)ccc3ncc21` [DACTOLISIB] were, in that order, 0.73 µM, 1.32 µM and 1.16 µM.
Taken in the same sequence, the figures for `COCCNc1nc2ccc(-c3cnc(OC)c(NS(=O)(=O)c4ccc(F)cc4)c3)cn2n1` were 2.41 µM, 6.39 µM and 4.61 µM.
Turning to `CC(=O)Nc1nc2ccc(-c3cnc(Cl)c(NS(=O)(=O)c4ccc(C)cc4)c3)cn2n1`, the IC50 in the data set on MCF7 was determined as 3.25 µM; in [1], 3.76 µM; in the data set with HCT-116 [2], 2.65 µM.
Taken in the same sequence, the figures for `COc1ncc(-c2ccc3nc(NC(=O)C4CC4)nn3c2)cc1NS(=O)(=O)c1ccc(F)cc1` were 2.59 µM, 4.85 µM and 1.74 µM.
For `CCOC(=O)CNc1nc2ccc(-c3cnc(OC)c(NS(=O)(=O)c4ccc(F)cc4)c3)cn2n1`, the IC50 with MCF7 was 4.41 µM; in data set [1], 7.94 µM; in the data set on HCT-116 [2], 4.37 µM.
The like results for `CNC(=O)CNc1nc2ccc(-c3cnc(OC)c(NS(=O)(=O)c4ccc(F)cc4)c3)cn2n1` were, in that order, 2.54 µM, 7.29 µM and 4.91 µM.
Taken in the same sequence, the figures for `CCOCCNc1nc2ccc(-c3cnc(OC)c(NS(=O)(=O)c4ccc(F)cc4)c3)cn2n1` were 1.35 µM, 8.15 µM and 9.35 µM.
`COc1ncc(-c2ccc3nc(NC(C)=O)nn3c2)cc1NS(=O)(=O)c1ccc(F)cc1`: the figures for the Activity result in the data set with Mus musculus [3], in the data set on Mus musculus [4] and with Mus musculus [8] were “Non-toxic”, “Non-toxic” and less than 90%, respectively. Besides, the results for the IC50 (in the data set with MCF7; in [1]; in the data set on HCT-116 [2]) were 0.84 µM, 1.82 µM and 0.85 µM, respectively. In addition, the inhibition in vivo (as a rule, the percentage by which the read-out fell short of the control) at 5 mg/kg with CCRF S-180 [5] was found to be 75.8%. Moreover, in the data set with HCT-116 [6], the inhibition entry is “Active”. In the data set with CCRF S-180 [7], the inhibition in vivo at 1 mg/kg is 20%.
On to `COc1ncc(-c2ccc3nc(N)nn3c2)cc1NS(=O)(=O)c1ccc(Cl)cc1`, for which the values for the IC50 (in the data set with MCF7; in data set [1]; in the data set on HCT-116 [2]) were 1.82 µM, 3.11 µM and 2.5 µM, respectively.
The like results for `COc1ncc(-c2ccn3nc(NC(C)=O)nc3c2)cc1NS(=O)(=O)c1ccc(F)cc1` were, in that order, 1.73 µM, 2.41 µM and 1.32 µM.
`CC(=O)Nc1nc2ccc(-c3cnc(Cl)c(NS(=O)(=O)c4ccc(F)cc4)c3)cc2s1` gave an IC50 with MCF7 of 0.23 µM. In the data set on HCT-116 [6], the inhibition entry was “Active”.
For the compound `O=C(Nc1nc2ccc(-c3cnc(Cl)c(NS(=O)(=O)c4ccc(F)cc4)c3)cn2n1)C1CC1`, the IC50 was greater than 60 µM in the data set on MCF7, 11 µM in data set [1] and 9.98 µM in the data set with HCT-116 [2].
Consider `COc1ncc(-c2ccn3nc(N)nc3c2)cc1NS(=O)(=O)c1ccc(F)cc1`, for which the values for the IC50 (with MCF7; in data set [1]; in the data set with HCT-116 [2]) were 0.92 µM, 1.77 µM and 0.82 µM, respectively. The Activity result in the data set with Mus musculus [4] is listed as “Toxic”. In addition, the inhibition result in the data set with HCT-116 [6] was “Active”.
Turning to `CC(=O)Nc1nc2ccc(-c3cnc(Cl)c(NS(=O)(=O)c4ccc(F)cc4)c3)cn2n1`, the values for the half-maximal inhibitory concentration (IC50) (with MCF7; in data set [1]; in the data set on HCT-116 [2]) were 19.8 µM, 6.95 µM and 9.23 µM, respectively.
Regarding `COc1ncc(-c2ccc3nc(NC(C)=O)nn3c2)cc1NS(=O)(=O)C1CC1`, the IC50 in the data set on MCF7 worked out at 1.64 µM; in [1] it was 3.73 µM; in the data set on HCT-116 [2] it was 2.22 µM.
As to `COc1ncc(-c2ccc3nc(NCC(N)=O)nn3c2)cc1NS(=O)(=O)c1ccc(F)cc1`, the IC50 in the data set on MCF7 came out at 8.4 µM; in data set [1] it was 5.8 µM; with HCT-116 [2] it was 6.1 µM.
The like results for `COc1ncc(-c2ccc3nc(N)nn3c2)cc1NS(=O)(=O)c1ccc(F)cc1` were, in that order, 1.93 µM, 3.95 µM and 2.97 µM.
The like results for `COc1ncc(-c2ccn3nc(NC(C)=O)nc3c2)cc1NS(=O)(=O)c1ccc(Cl)cc1` were, in that order, 1.24 µM, 2.12 µM and 1.33 µM.
The like results for `COc1ncc(-c2ccc3nc(NC(C)=O)nn3c2)cc1NS(=O)(=O)c1ccc(F)cc1F` were, in that order, 0.87 µM, 2 µM and 0.74 µM.
In the case of `COc1ncc(-c2ccc3nc(N)nn3c2)cc1NS(=O)(=O)c1ccc(C)cc1`, the 50% inhibitory concentration (IC50) came to 1.55 µM with MCF7, 2.51 µM in data set [1] and 3.4 µM in the data set on HCT-116 [2].
The like results for `COc1ncc(-c2ccc3nc(NCC(=O)O)nn3c2)cc1NS(=O)(=O)c1ccc(F)cc1` were, in that order, 12.6 µM, 9.81 µM and 8.64 µM.
Taken in the same sequence, the figures for `COc1ncc(-c2ccn3nc(NC(C)=O)nc3c2)cc1NS(=O)(=O)c1ccc(C)cc1` were 1.36 µM, 2.03 µM and 1.38 µM.
Taken in the same sequence, the figures for `COc1ncc(-c2ccc3nc(NC(C)=O)nn3c2)cc1NS(=O)(=O)c1ccc(C)cc1` were 0.81 µM, 1.6 µM and 0.6 µM.
